The list is not random: actives were taken first. Their share in the collection is about 3.5%.
RGS4 inh = inhibitors of human RGS4; hit rate 0.45% among 310,000; P49798; HEK293 M3R/RGS4 inducible, Fluo-4 calcium flux; active compounds read high; triggered by carbachol at its EC20; B-score at 10 µM;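 active means B-score, a plate-corrected calcium signal, over three deviations above library mean, with baseline fluorescence within five deviations of library mean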;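 further: RGS4 expression induced by doxycycline in cells with stable M3 receptor; B-score is computed from the integrated fluorescence ratio over baseline after carbachol; higher B-score means a larger calcium signal and so more RGS4 inhibition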
Target sequence (P49798 whole entry, looked up): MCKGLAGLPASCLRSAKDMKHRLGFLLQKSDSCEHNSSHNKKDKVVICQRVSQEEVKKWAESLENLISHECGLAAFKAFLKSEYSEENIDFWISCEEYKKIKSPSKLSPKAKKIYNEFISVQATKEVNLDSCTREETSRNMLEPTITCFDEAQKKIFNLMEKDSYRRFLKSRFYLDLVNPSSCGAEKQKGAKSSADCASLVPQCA
MrgX1 allo act = allosterically activates human MrgX1 receptor signaling. Q96LB2. MrgX1-HEK293, Fluo-4 calcium flux, FDSS; active compounds read high. B-score at 10 µM. hit rate 0.63% among 310,000. AID 588675;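 active means plate-corrected calcium response at least 3 library SD above typical, normal starting fluorescence, not activating the receptor alone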;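 further: compound read alongside a low EC10 to EC30 dose of BAM8-22 agonist; peak minus trough fluorescence over baseline measured at the second addition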
Target sequence (Q96LB2 whole entry, looked up): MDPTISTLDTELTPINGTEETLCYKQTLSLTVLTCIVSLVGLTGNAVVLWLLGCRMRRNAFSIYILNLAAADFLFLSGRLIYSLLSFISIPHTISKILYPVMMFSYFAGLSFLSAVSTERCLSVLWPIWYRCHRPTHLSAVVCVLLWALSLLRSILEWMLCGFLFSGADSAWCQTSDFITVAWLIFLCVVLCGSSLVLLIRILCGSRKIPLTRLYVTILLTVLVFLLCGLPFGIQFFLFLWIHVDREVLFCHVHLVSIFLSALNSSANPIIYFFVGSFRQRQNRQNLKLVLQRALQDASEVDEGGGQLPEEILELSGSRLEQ
MrgX1 antag = antagonists of human MrgX1 receptor; Q96LB2; MRGX1-HEK293 calcium flux, Fluo-4, BAM8-22 antagonism; active compounds read low; B-score at 10 µM; hit rate 1.3% among 310,000; AID 588676;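 active means calcium-response B-score plate-corrected more than 3 library SD below zero, starting fluorescence within 5 deviations, no agonist response on first addition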;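 further: peak minus trough fluorescence over baseline after final BAM8-22 challenge near maximal dose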
RGS4 act = RGS4 potentiation or activation. HEK293 M3R/inducible RGS4, carbachol calcium flux Fluo4; active compounds read low. B-score at 10 µM. hit rate 0.92% among 310,000. AID 463111;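 active means B-score of the integrated calcium signal more than 4 SD below the library mean, with starting fluorescence not abnormally high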;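 further: negative B-score means reduced calcium response which marks RGS4 activation or potentiation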
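Reagent: ECmax carbachol challenge; Test system: M3R-expressing HEK293 line, RGS4 induced by doxycycline; Schedule: overnight RGS4 induction, 30 min dye load 37 °C, 20 min compound RT; Detection: calcium dye Fluo4 fluorescence; Read-out: Agonist-evoked peak-minus-minimum fluorescence over baseline, integrated ratio, B score.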
MrgX1 agonist = activates human MrgX1 receptor signaling. AID 588627. B-score at 10 µM. Q96LB2. hit rate 0.44% among 310,000. MrgX1-HEK293 cells, Fluo-4 calcium fluorescence, agonist mode; active compounds read high;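 active means calcium response B-score plate-corrected fluorescence ratio at least 3 library SD, with starting fluorescence B-score inside 5 SD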
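times = overnight plating, then 30 min 37 °C plus 30 min room-temperature dye loading | assay system = stable human MrgX1 HEK293 cell line | input = fifteen thousand cells per well | signal = kinetic calcium dye fluorescence, Fluo-4 NW | dosing = compound delivered in addition one of three | read-out = B-scored fluorescence response ratio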
MrgX1 allo conf = reconfirmed allosteric activator of human MrgX1 receptor | shares compounds with MrgX1 allo act | MrgX1-HEK293, Fluo-4 calcium fluorescence, FDSS | activation (ratio percentage), % at 10 µM | hit rate 13% among 1,200;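 active means ratio at least 3 SD above the weak peptide control, stable starting fluorescence, no direct agonism earlier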;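 further: compound followed by low BAM8-22 agonist challenge near EC20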
HEK293 Ca flux = counter-screen for MrgX1 antagonists: effect in parental HEK293 cells. shares compounds with MrgX1 antag. hit rate 2% among 4,000. fluorescence ratio F(max-min)/F0 at 10 µM. AID 624111. Fluo-4 calcium fluorescence, FDSS;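 active means duplicate-averaged calcium fluorescence ratio at least three times the standard deviation of buffer wells, a nonspecific response in parental cells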
HEK293 Ca counter = MrgX1 allosteric activator counter-screen hit in parental HEK293 cells | AID 624114 | shares compounds with MrgX1 antag | fluorescence ratio F(max-min)/F0 at 10 µM | hit rate 0.4% among 4,000 | parental HEK293 calcium flux, Fluo-4 fluorescence ratio; active compounds read high;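 active means calcium fluorescence ratio, averaged over duplicates, at least 3 SD of the buffer-well ratio, meaning a nonspecific response in receptor-free cells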;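 further: untransfected parental HEK293 lacking MrgX1 used as counterscreen for MrgX1 allosteric activators; fluorescence change taken during the second addition on a kinetic imager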
HEK293 Ca cntr2 = MrgX1 activator counter-screen hit in parental HEK293 cells; shares compounds with MrgX1 antag; Fluo-4 calcium fluorescence (FDSS); active compounds read high; fluorescence ratio F(max-min)/F0 at 10 µM; hit rate 8.7% among 4,000;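 active means calcium fluorescence ratio at least three times the spread of buffer wells, meaning a non-specific response in parental cells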
* = called active by the depositor; i = inactive; · = not tested or not shown.

SMILES	RGS4 inh	MrgX1 allo act	MrgX1 antag	RGS4 act	MrgX1 agonist	MrgX1 allo conf	HEK293 Ca flux	HEK293 Ca counter	HEK293 Ca cntr2
S=C(NCc1cccnc1)Nc1cccc(Cl)c1	i	i	i	i	i	·	·	·	·
COC1=CC(=Cc2c(N)n3nc(CC(=O)N4CCCCC4)sc3nc2=O)C=C(OC)C1=O	i	i	i	i	i	·	·	·	·
COC(=O)CSc1nnc(C)c(=O)[nH]1	i	i	i	i	i	·	·	·	·
COc1cccc(/C=N/n2c(SC)nnc2-c2ccccc2)c1O	i	20*	i	i	i	154%*	i	i	i
COc1ccc(C(=O)Nc2ccc(NS(=O)(=O)c3ccccc3)cc2)cc1OC	i	i	i	i	i	·	·	·	·
CNc1nc(C)nc(-n2nc(C)cc2C)n1	i	i	i	i	i	·	·	·	·
CCOc1ccc(C2/C(=C(/O)c3ccc4c(c3)CC(C)O4)C(=O)C(=O)N2CCCn2ccnc2)cc1OCC (stereo not given)	i	i	i	i	i	·	·	·	·
Cc1nc2cc(Cl)ccc2n1-c1ccccc1	i	16*	i	i	i	i	i	i	i
Cc1cc(O)cc(C)c1Cl	i	17*	i	i	i	i	i	i	i
CCC(=O)N(CCc1ccccc1)Cc1cc2cc(OC)ccc2[nH]c1=O	i	10*	i	i	i	i	i	i	i
CC(NC(=O)COc1ccccc1Cl)c1ccccc1 (stereo not given)	i	7.2*	i	i	i	i	i	i	i
CCOC(=O)c1ccc(NC(=O)C2CC3CCC2C3)cc1 (stereo not given)	i	7.5*	i	i	i	i	i	i	i
CCOc1ccccc1NC(=O)NNC(=O)CCc1ccc(OC)cc1	i	i	i	i	i	·	·	·	·
Cc1c(Cl)cccc1-c1ccc(CNCc2ccccn2)o1	i	i	i	i	i	·	·	·	·
CCOC(=O)C(NC(=O)c1ccccc1)(Nc1cc(C)on1)C(F)(F)F (stereo not given)	i	i	i	i	i	·	·	·	·
O=C1c2ccccc2C(=O)N1Nc1ccccc1	i	i	i	i	i	·	·	·	·
COc1ccccc1N1CCN(C(=O)c2cc3cc(C)ccc3[nH]2)CC1	i	11*	i	i	i	i	i	i	i
O=C(Cn1c(NCCO)nc2ccccc21)c1ccccc1	i	7.3*	i	i	i	i	i	i	i
Cn1c(SCC(=O)N2CCCC2=O)nnc1-c1ccccc1F	i	8.8*	i	i	i	i	i	i	i
CN(C)CCN(Cc1ccccc1)c1ccnc(N(C)C)c1C#N	i	i	i	i	i	·	·	·	·
CC(=Nc1cccc(C)c1)c1sc2ccccc2c1O	i	8.1*	i	i	i	i	i	i	57*
CC12COC3(C(=O)Nc4ccc(Cl)cc4)CC1CCC32C (stereo not given)	i	31*	i	i	i	8.2%*	i	i	i
CN(CCOc1ccccc1)C(=S)Nc1ccc(OC(F)F)cc1	i	i	i	i	i	·	·	·	·
Brc1ccc2c(c1)CNc1c(ncnc1N1CCOCC1)O2	i	11*	i	i	i	18%*	i	i	i
COc1cccc(-n2c(SCC(N)=O)nnc2-c2c[nH]c3ccccc23)c1	i	6.9*	i	i	i	i	i	i	i
SMILES	RGS4 inh	MrgX1 allo act	MrgX1 antag	RGS4 act	MrgX1 agonist	MrgX1 allo conf	HEK293 Ca flux	HEK293 Ca counter	HEK293 Ca cntr2
O=C(c1ccc(N2CCN(C(=O)c3ccccc3Br)CC2)cc1)c1cccc(F)c1	i	i	i	i	i	·	·	·	·
COCCC(=O)N1CCC(Oc2ccc(C(=O)N(C)CCCC3CCCC3)cc2)CC1	i	i	i	i	i	·	·	·	·
Cc1cccc(OCC(=O)N(Cc2ccc(F)cc2)C2CCS(=O)(=O)C2)c1C (stereo not given)	i	i	i	i	i	·	·	·	·
CC1=C(C(=O)Nc2ccc(Cl)cc2)C2(CCCCC2)C(C(N)=O)C(=S)N1 (stereo not given)	i	12*	i	i	i	i	i	i	i
O=C(Nc1nc(-c2cccc([N+](=O)[O-])c2)cs1)C(c1ccccc1)c1ccccc1	i	i	i	i	i	·	·	·	·
C[C@H](NC(=O)N1CCC(Cc2ccccc2)CC1)C(=O)O	i	i	i	i	i	·	·	·	·
COCc1cc(Sc2ccc(Cl)cc2)nc(C)n1	i	8.4*	i	i	i	i	i	i	i
CCN(CC(=O)Nc1c(F)cccc1F)C(=O)Cc1csc(-c2ccccc2)n1	i	7.5*	i	i	i	i	i	i	i
NC(=O)C1CCN(C(=O)CCC(=O)c2ccc(Br)cc2)CC1	i	8.7*	i	i	i	i	i	i	i
CN1/C(=C/C2CC(=O)NC2=O)C(C)(C)c2ccccc21 (stereo not given)	·	7*	i	·	i	i	i	i	i
COc1ccccc1NS(=O)(=O)c1cc(C(=O)NCc2ccncc2)ccc1C	i	i	i	i	i	·	·	·	·
COc1ccc2c(c1)cc(C)c1nnc(SCC(=O)N(C)c3nc(-c4ccccc4)cs3)n12	i	20*	i	i	i	i	i	i	i
Cc1cc(C(=O)N/N=C/C=C/c2ccc([N+](=O)[O-])cc2)n[nH]1	i	i	i	i	i	·	·	·	·

Assay outcomes from PubChem BioAssay.
